Calls of active or inactive are those of the source.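 Rule for the calls, unless noted: active = mean duplicate activation above the buffer control mean plus 5 SD of those controls; inactive = the rest.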
Tests used:
[1] = thallium flux activation in parental CHO cells, counter-screen for KCNQ1 potentiator project (AID 493006;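 active = duplicate-averaged activation above buffer control mean plus 5 SD of those controls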); settings: parental CHO-K1 cells, FluxOR thallium flux, at 10 µM; hits give high values
How it was run: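 Test system: parental CHO-K1 cells, FluxOR dye-loaded / Probe or stimulus: potassium plus thallium depolarizing stimulus, 5x stock 12.5 mM K2SO4, Tl2SO4 / Timing: overnight 37 °C plating, 90 min dye, 20 min dark compound / Measured by: kinetic thallium-flux fluorescence / Read-out: max-minus-min fluorescence over baseline, percent of buffer-to-R-L3 span / Benchmarks: buffer and R-L3 controls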

[2] = target: Potassium voltage-gated channel subfamily KQT member 1 (Homo sapiens) (UniProt P51787); assay: KCNQ1 potassium channel potentiators, confirmation, FluxOR thallium flux, CHO cells, duplicates (AID 493007;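 active = potentiation averaged over duplicate wells exceeding buffer-only control mean by more than 3 SD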;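 for outcome: cells depolarized by a potassium plus thallium sulfate stimulus after compound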;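 for potentiation: 0% = buffer-only wells and 100% = R-L3 activator control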); settings: KCNQ1 cell line, FluxOR thallium flux fluorescence, at 10 µM; hits give high values, % of reference activator effect, buffer zero
How it was run: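 Assay system: CHO cells carrying KCNQ1 | Controls: Buffer and R-L3 controls | Schedule: FluxOR dye loading 90 min, compound exposure 20 min, room temperature | Read-out: Baseline-normalized fluorescence change, percent of buffer-to-R-L3 range | Replicates: Each compound tested in duplicate | Technique: Kinetic thallium influx fluorescence with FluxOR dye, 10 s baseline, 110 s post-stimulus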

[3] = target: Potassium voltage-gated channel subfamily KQT member 2 (Rattus norvegicus) (UniProt O88943); assay: rat KCNQ2 channel potentiation, selectivity assay for KCNQ1 potentiator project, KCNQ2-CHO-K1 cells (AID 493009;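 active = mean duplicate potentiation above the buffer control mean plus 5 SD of buffer wells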;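 note: assay conditions were tuned for KCNQ1 rather than KCNQ2 modulators; signal is max minus min fluorescence divided by baseline after thallium stimulus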); settings: FluxOR thallium flux fluorescence, at 10 µM; hits give high values, scaled: buffer 0, activator control 100
[4] = target: Potassium voltage-gated channel subfamily KQT member 1 (Homo sapiens) (UniProt P51787); assay: KCNQ1 channel current potentiators, confirmation, orthogonal assay for KCNQ1 potentiator project, IonWorks patch clamp, KCNQ1-CHO cells (AID 493184;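 active = current rise at least 3 SD above the untreated control mean in each of two repeat wells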); settings: automated patch clamp current, at 10 µM; hits give high values
How it was run: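 Material: KCNQ1-expressing CHO cells; doses: 10 µM final, single point; probe or stimulus: voltage step from -90 mV holding to +40 mV, 2,000 ms; signal: automated voltage clamp, amphotericin B perforated patch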

[5] = target: Potassium voltage-gated channel subfamily E member 1 (Homo sapiens) + Potassium voltage-gated channel subfamily KQT member 1 (Homo sapiens) (UniProt P15382+P51787); assay: KCNQ1/KCNE1 complex potentiators, confirmation, selectivity assay for KCNQ1 potentiator project, thallium flux, CHO-K1 KCNQ1/E1 cells (AID 493186); settings: FluxOR thallium flux, at 10 µM; hits give high values;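 for activation: 0% = assay buffer control and 100% = R-L3 activator control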
How it was run: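 Test system: CHO-K1 cells with KCNQ1/E1. Times: 90-min dye loading then 20-min compound exposure, both at room temperature. Measured by: kinetic FluxOR thallium-flux fluorescence, 10 s baseline plus 110 s after stimulus. Repeats: duplicate wells per compound.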

Sequence of Potassium voltage-gated channel subfamily E member 1 (Homo sapiens) + Potassium voltage-gated channel subfamily KQT member 1 (Homo sapiens) (P51787 whole entry, looked up): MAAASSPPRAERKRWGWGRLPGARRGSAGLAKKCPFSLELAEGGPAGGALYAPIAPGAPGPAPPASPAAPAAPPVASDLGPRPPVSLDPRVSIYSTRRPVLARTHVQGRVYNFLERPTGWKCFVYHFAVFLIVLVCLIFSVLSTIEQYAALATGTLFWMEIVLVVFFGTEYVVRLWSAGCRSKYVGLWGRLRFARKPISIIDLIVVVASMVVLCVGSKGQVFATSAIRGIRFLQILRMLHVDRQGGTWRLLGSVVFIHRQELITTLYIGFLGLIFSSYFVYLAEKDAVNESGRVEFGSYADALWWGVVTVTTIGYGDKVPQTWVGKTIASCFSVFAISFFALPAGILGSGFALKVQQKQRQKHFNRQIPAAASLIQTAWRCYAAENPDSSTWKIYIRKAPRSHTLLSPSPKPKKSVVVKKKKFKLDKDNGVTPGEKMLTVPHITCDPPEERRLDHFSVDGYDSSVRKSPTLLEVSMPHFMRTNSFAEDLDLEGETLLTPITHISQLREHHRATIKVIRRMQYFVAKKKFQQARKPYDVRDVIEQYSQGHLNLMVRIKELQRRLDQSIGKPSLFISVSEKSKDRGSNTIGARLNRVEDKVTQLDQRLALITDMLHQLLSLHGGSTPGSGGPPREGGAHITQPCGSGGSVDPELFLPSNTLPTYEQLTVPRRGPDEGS
Sequence of Potassium voltage-gated channel subfamily KQT member 2 (Rattus norvegicus) (O88943 whole entry, looked up): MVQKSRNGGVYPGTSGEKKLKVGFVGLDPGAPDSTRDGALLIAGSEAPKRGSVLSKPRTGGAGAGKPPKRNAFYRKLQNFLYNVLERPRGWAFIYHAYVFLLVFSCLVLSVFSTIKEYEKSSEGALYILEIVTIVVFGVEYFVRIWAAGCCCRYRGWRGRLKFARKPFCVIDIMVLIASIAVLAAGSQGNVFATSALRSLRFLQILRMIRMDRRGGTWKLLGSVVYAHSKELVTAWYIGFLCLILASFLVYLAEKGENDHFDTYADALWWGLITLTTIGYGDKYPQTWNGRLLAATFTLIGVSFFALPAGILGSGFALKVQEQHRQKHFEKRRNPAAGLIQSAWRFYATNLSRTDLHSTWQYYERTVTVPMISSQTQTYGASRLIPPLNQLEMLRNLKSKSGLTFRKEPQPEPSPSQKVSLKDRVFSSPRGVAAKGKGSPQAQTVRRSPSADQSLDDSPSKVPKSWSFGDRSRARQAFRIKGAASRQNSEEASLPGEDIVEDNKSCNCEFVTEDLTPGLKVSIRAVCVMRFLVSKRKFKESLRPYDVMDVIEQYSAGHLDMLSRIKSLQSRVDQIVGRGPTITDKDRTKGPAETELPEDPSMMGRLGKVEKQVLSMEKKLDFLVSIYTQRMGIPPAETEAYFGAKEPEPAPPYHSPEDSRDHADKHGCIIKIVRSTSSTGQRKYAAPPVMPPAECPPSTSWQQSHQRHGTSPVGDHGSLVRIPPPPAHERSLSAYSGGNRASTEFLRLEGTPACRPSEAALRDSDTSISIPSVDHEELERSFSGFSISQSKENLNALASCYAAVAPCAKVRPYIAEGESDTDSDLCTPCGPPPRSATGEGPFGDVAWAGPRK
Sequence of Potassium voltage-gated channel subfamily KQT member 1 (Homo sapiens) (P51787 whole entry, looked up): as the sequence (P51787 whole entry, looked up) above

S=c1[nH]nc(-c2ccc(Br)o2)n1Cc1ccccc1
inactive: outcome [1] | outcome [2] | outcome [3] | outcome [4] | outcome [5]

CC1=NOC(=O)/C1=C\c1ccc(-c2ccc(Br)cc2)o1
inactive: outcome [1] | outcome [2] | outcome [3] | outcome [4] | outcome [5]

CCOC(=O)c1c(C)cccc1OCC(N)=O
inactive: outcome [1] | outcome [2] | outcome [3] | outcome [4] | outcome [5]

Cc1ccc(-c2noc(CNS(=O)(=O)c3ccccc3)n2)cc1
inactive: outcome [1] | outcome [2] | outcome [3] | outcome [4] | outcome [5]

CCn1c(=S)sc2nc(C)sc21
inactive: outcome [1] | outcome [2] | outcome [3] | outcome [4] | outcome [5]

COc1ccc(C2c3ccc4ccccc4c3Oc3ncn(CCN4CCOCC4)c(=N)c32)cc1OC (stereo not given)
inactive: outcome [1] | outcome [2] | outcome [3] | outcome [4] | outcome [5]

O=C(NCc1ccccn1)C1CCN(Cc2cccc(OCc3ccccc3)c2)CC1
inactive: outcome [1] | outcome [2] | outcome [3] | outcome [4] | outcome [5]

COc1ccc(-c2csc(NC(=S)NC(=O)c3ccco3)n2)cc1Br
inactive: outcome [1] | outcome [3] | outcome [4] | outcome [5]
active: potentiation [2] 25%

O=c1c2cc(Cl)ccc2[nH]c(=S)n1Cc1cccs1
active: potentiation [3] 142%
inactive: outcome [1] | outcome [2] | outcome [4] | outcome [5]

Cc1ccc(C(=O)CSc2nnc3c4ccccc4nc(C(C)(C)C)n23)cc1
inactive: outcome [1] | outcome [2] | outcome [3] | outcome [4] | outcome [5]

CCOC(=O)c1c(NC(=O)CN2CCN(C(=O)c3ccco3)CC2)sc2c1CCCC2
active: potentiation [2] 39.5%
inactive: outcome [1] | outcome [3] | outcome [4] | outcome [5]

Cc1ccc(N(C(=O)Cn2nnc(-c3ccccc3F)n2)C(C(=O)NC2CCCC2)c2ccncc2)cc1 (stereo not given)
inactive: outcome [1] | outcome [2] | outcome [3] | outcome [4] | outcome [5]

O=C(Nc1nc2c(Br)cc(Br)cc2c(=O)s1)c1ccco1
inactive: outcome [1] | outcome [2] | outcome [3] | outcome [4] | outcome [5]

CC(=C/c1ccccc1)/C=N/n1c(-c2ccco2)n[nH]c1=S
inactive: outcome [1] | outcome [2] | outcome [3] | outcome [4] | outcome [5]

CCCCCCCCN1[C@@H](CC(C)=O)c2cc(C(F)(F)F)ccc2S1(=O)=O
active: potentiation [2] 60.5%
inactive: outcome [1] | outcome [3] | outcome [4] | outcome [5]

O=C(N/N=C/c1ccc(-c2ccccc2)o1)c1ccccc1O
active: potentiation [2] 31%
inactive: outcome [1] | outcome [3] | outcome [4] | outcome [5]

S=c1[nH]c(-c2ccccc2)cn1/N=C/c1ccc(Br)cc1
inactive: outcome [1] | outcome [2] | outcome [3] | outcome [4] | outcome [5]

CN1C(=O)c2ccc(NC(=O)c3c(F)c(F)c(F)c(F)c3F)cc2C1=O
active: potentiation [2] 25.5%
inactive: outcome [1] | outcome [3] | outcome [4] | outcome [5]

CC1CCc2c(sc(NC(=O)C(=O)NCc3ccco3)c2C#N)C1 (stereo not given)
inactive: outcome [1] | outcome [2] | outcome [3] | outcome [4] | outcome [5]

Oc1c(Br)cc(Br)cc1CNc1cccc2cccnc12
active: potentiation [2] 28.5%
inactive: outcome [1] | outcome [3] | outcome [4] | outcome [5]

COc1ccc(-n2ccnc(SCC(=O)NC3CCCC3)c2=O)cc1OC
inactive: outcome [1] | outcome [2] | outcome [3] | outcome [4] | outcome [5]

Oc1c(/C=N/c2ccccn2)sc2ccccc12
inactive: outcome [1] | outcome [3] | outcome [4] | outcome [5]
active: potentiation [2] 18%

O=C(NCC1CCCO1)c1cccc(Oc2ccccc2)c1 (stereo not given)
inactive: outcome [1] | outcome [2] | outcome [3] | outcome [4] | outcome [5]

CCCc1cc(=O)[nH]c(SCC(=O)Nc2ccc(Br)cc2Br)n1
inactive: outcome [1] | outcome [2] | outcome [3] | outcome [4] | outcome [5]

CNC(=O)CSc1nc2c(c(=O)n(C)c(=O)n2C)n1Cc1ccc(C)cc1
inactive: outcome [1] | outcome [2] | outcome [3] | outcome [4] | outcome [5]

S=C(NCCc1ccccc1)N/N=C/C1CCCCC1
inactive: outcome [1] | outcome [2] | outcome [3] | outcome [4] | outcome [5]

COc1ccc(C(=O)NNC(=S)NC(=O)c2cc(-c3ccccc3)nc3ccccc23)cc1
inactive: outcome [1] | outcome [2] | outcome [3] | outcome [4] | outcome [5]

O=C(CN1CCCCCC1)Nc1ccc(Oc2ccccc2)cc1
inactive: outcome [1] | outcome [2] | outcome [3] | outcome [4] | outcome [5]

CCCN(CCC)Cc1c(C(=O)N/N=C/C(C)=C\c2ccco2)nnn1-c1nonc1N
inactive: outcome [1] | outcome [2] | outcome [3] | outcome [4] | outcome [5]

Cc1[nH]c(=S)c(C#N)c(C)c1Cc1ccc(Cl)cc1Cl
inactive: outcome [1] | outcome [2] | outcome [3] | outcome [4] | outcome [5]

FC(F)(F)c1cccc(CN2CCC(c3cc(-c4cccs4)n[nH]3)CC2)c1
inactive: outcome [1] | outcome [2] | outcome [3] | outcome [4] | outcome [5]

CCCn1c(=O)c(C(=O)NNC(=O)c2ccc(Cl)cc2Cl)c(O)c2ccccc21
active: potentiation [2] 30% | potentiation [3] 154%
inactive: outcome [1] | outcome [4] | outcome [5]

CC1(c2ccc(OC(F)F)cc2)NC(=O)N(CC(=O)Nc2ccc3c(c2)OCO3)C1=O (stereo not given)
inactive: outcome [1] | outcome [2] | outcome [3] | outcome [4] | outcome [5]

Cc1ccc(S(=O)(=O)Nc2cccc3ncccc23)s1
active: potentiation [2] 19.5% | potentiation [3] 168%
inactive: outcome [1] | outcome [4] | outcome [5]

CCn1c(CCNC(=O)c2ccc(Cl)cc2Cl)n[nH]c1=S
inactive: outcome [1] | outcome [2] | outcome [3] | outcome [4] | outcome [5]

CCN(CC)CCSc1nc2ccccc2c(=S)n1-c1ccccc1
inactive: outcome [1] | outcome [2] | outcome [3] | outcome [4] | outcome [5]

C=CCNC(=S)Nc1nc2c(cc1C(=O)OCC)CCCC2
active: potentiation [2] 39%
inactive: outcome [1] | outcome [3] | outcome [4] | outcome [5]

COc1ccc(CCNC(=O)CCOc2cc(C)ccc2C)cc1OC
inactive: outcome [1] | outcome [2] | outcome [3] | outcome [4] | outcome [5]

CC(Oc1ccc2ccccc2c1)C(=O)NNC(=S)NC(=O)c1ccco1 (stereo not given)
inactive: outcome [1] | outcome [4]
active: potentiation [2] 93% | potentiation [3] 214% | activation [5] 15.3%

COc1nccnc1NS(=O)(=O)c1ccc(NC(=S)NC(=O)c2ccccc2F)cc1
inactive: outcome [1] | outcome [2] | outcome [3] | outcome [4] | outcome [5]

O=C(NC(=S)Nc1cccc(Cl)c1)c1cncc(Br)c1
inactive: outcome [1] | outcome [2] | outcome [3] | outcome [4] | outcome [5]

O=[N+]([O-])c1cccc(/C=N/Nc2nc(NCc3ccccc3)nc(N3CCOCC3)n2)c1O
inactive: outcome [1] | outcome [2] | outcome [3] | outcome [4] | outcome [5]

Cc1cc(/C=N/NC(=O)C(O)(c2ccccc2)c2ccccc2)c(C)n1-c1ccccc1
inactive: outcome [1] | outcome [2] | outcome [3] | outcome [4] | outcome [5]

CC12CCC(C(=O)N(CSC(=S)N/N=C\c3ccccc3)C1=O)C2(C)C (stereo not given)
inactive: outcome [1] | outcome [3] | outcome [4] | outcome [5]
active: potentiation [2] 33.5%

Cc1ccc(C2C(C#N)=C(N)OC3=C2C(=O)CC(C)(C)C3)s1 (stereo not given)
inactive: outcome [1] | outcome [2] | outcome [3] | outcome [4] | outcome [5]

O=C1c2ccccc2C(=O)C12OC2c1cccc2ccccc12 (stereo not given)
inactive: outcome [1] | outcome [2] | outcome [3] | outcome [4] | outcome [5]

CS(=O)(=O)c1ccc(Cl)c(NC(=O)c2cc(S(=O)(=O)N3CCOCC3)ccc2N2CCCC2)c1
inactive: outcome [1] | outcome [2] | outcome [3] | outcome [4] | outcome [5]

Oc1c(N=NC(=S)Nc2ccccc2F)c2ccccc2n1Cc1ccc(Cl)cc1
inactive: outcome [1] | outcome [2] | outcome [3] | outcome [4] | outcome [5]

COC(=O)N1C(=O)[C@@](Cc2ccccc2)(c2ccccc2)N1C(=O)OC
inactive: outcome [1] | outcome [3] | outcome [4] | outcome [5]
active: potentiation [2] 24%

S=c1[nH]nc(-c2ccco2)n1/N=C/c1cccc(Cl)c1Cl
active: potentiation [2] 23.5%
inactive: outcome [1] | outcome [3] | outcome [4] | outcome [5]

COCc1cc(C)nc(NCCO)c1C#N
inactive: outcome [1] | outcome [2] | outcome [3] | outcome [4] | outcome [5]

O=C(NC1=NCCS1)c1ccc(N2CCCC2=O)cc1
inactive: outcome [1] | outcome [3] | outcome [4] | outcome [5]
active: potentiation [2] 28.5%

Cc1ccc(C(=O)NC(=S)N(C)C2CCCCC2)cc1Br
inactive: outcome [1] | outcome [4]
active: potentiation [2] 61% | potentiation [3] 159% | activation [5] 40.1%

Cc1ccc(-c2nnc(SCC(=O)N/N=C/c3ccccc3C(=O)O)n2-c2ccc(Cl)cc2)cc1
inactive: outcome [1] | outcome [2] | outcome [3] | outcome [4] | outcome [5]

COc1ccc(C(=O)NC(=S)N(C)C2CCCCC2)cc1Br
inactive: outcome [1] | outcome [2] | outcome [3] | outcome [4] | outcome [5]

Cc1ccc(-n2ncc(C(=O)Nc3cc(Cl)cc(Cl)c3)c2C2CCNCC2)cc1C
inactive: outcome [1] | outcome [2] | outcome [3] | outcome [4] | outcome [5]

Cn1c(=O)c2c(ncn2CC(=O)N/N=C/C(Cl)=C/c2ccccc2)n(C)c1=O
inactive: outcome [1] | outcome [2] | outcome [3] | outcome [4] | outcome [5]

C=CCNC(=S)Nc1sc2c(c1C(=O)OCC)CCN(C(=O)OCC)C2
inactive: outcome [1] | outcome [2] | outcome [3] | outcome [4] | outcome [5]

O=C(NC(=S)Nc1ccccc1N1CCCC1)c1ccc(-c2cccc([N+](=O)[O-])c2)o1
inactive: outcome [1] | outcome [2] | outcome [3] | outcome [4] | outcome [5]

Cc1ccc(C(=O)CC(=O)c2ccc(C)cc2O)cc1
inactive: outcome [1] | outcome [2] | outcome [3] | outcome [4] | outcome [5]

From PubChem BioAssay
